Activity calls are given as the source filed them. The rule behind the calls is not given here.
Columns and labels:
[1] = target: T1, Prostaglandin G/H synthase 1 (Ovis aries, UniProt P05979); experiment: Inhibition of ovine COX-1 using arachidonic acid as substrate preincubated for 5 mins followed by substrate addition measured after 1 hr
T1 sequence (P05979 whole entry): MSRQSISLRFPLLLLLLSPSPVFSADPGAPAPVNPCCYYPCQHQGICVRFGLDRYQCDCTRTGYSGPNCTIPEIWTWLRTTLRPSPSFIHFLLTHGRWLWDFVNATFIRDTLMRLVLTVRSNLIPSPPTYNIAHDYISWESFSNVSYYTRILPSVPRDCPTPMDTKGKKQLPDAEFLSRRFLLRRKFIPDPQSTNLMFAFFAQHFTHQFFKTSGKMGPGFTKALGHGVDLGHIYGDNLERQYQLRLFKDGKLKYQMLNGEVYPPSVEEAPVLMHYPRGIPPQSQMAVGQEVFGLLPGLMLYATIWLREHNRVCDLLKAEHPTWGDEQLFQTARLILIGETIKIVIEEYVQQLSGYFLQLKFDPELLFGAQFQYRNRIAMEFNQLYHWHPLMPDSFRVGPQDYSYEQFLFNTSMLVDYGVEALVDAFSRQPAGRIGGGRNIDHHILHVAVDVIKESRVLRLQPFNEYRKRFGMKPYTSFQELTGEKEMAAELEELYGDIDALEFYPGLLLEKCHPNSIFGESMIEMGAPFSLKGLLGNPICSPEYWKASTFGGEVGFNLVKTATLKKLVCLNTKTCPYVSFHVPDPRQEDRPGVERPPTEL

Mus musculus [2] = experiment: Antiinflammatory activity in carrageenan-induced Swiss mouse assessed as inhibition of paw edema at 60 mg/kg, po pretreated for 1 hr followed by carrageenan challenge measured after 6 hrs by plethysmometric method; assay type: functional
Splenocyte [3] = experiment: Antiinflammatory activity in BALB/c mouse splenocytes assessed as decrease of IL-6 level at 11 uM after 24 hrs by cytometric bead array method; assay type: functional, cell-based
Procedure, shortened: (§1)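 Splenocytes from female BALB/c mice (6–8 weeks) isolated on Ficoll-Paque (1.076 g/mL), viability >98% by trypan blue; cultured with 11 μM compound for 24 and 48 h. Supernatant cytokines measured by cytometric bead array on flow cytometer; two independent experiments in triplicate.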

Splenocyte [4] = experiment: Immunomodulatory activity in BALB/c mouse splenocytes assessed as inhibition of concanavalin A-induced lymphocyte proliferation by measuring [methyl-3H]-thymidine uptake at 50 uM after 48 hrs; assay type: functional
Procedure, shortened: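 BALB/c splenocytes (5×10⁶ cells/well) in DMEM, triplicate, with concanavalin A (2 μg mL⁻¹) ± compound 48 h at 37 °C, 5% CO₂, then 1 μCi [methyl-³H]thymidine for 12 h; inhibition from thymidine uptake relative to control; dexamethasone positive control.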

Splenocyte [5] = experiment: Antiinflammatory activity in BALB/c mouse splenocytes assessed as inhibition of IFNgamma level at 11 uM after 24 to 48 hrs by cytometric bead array method; assay type: functional, cell-based; procedure, shortened: as §1
Mus musculus [6] = experiment: Acute toxicity in Swiss mouse assessed as effect on blood cell levels at 2000 mg/kg, po (reference value: 13.0 +/- 0.9 10^6/mm3); assay type: organism-based; settings: in vivo
Splenocyte [7] = experiment: Antiinflammatory activity in BALB/c mouse splenocytes assessed as inhibition of IFNgamma-induced nitric oxide production at 11 uM after 24 to 48 hrs by Griess method; assay type: functional, cell-based
Mus musculus [8] = experiment: Acute toxicity in Swiss mouse assessed as effect on hematocrit levels at 2000 mg/kg, po (reference value: 74.7 +/- 6.05%); assay type: organism-based; settings: in vivo
Mus musculus [9] = experiment: Antiinflammatory activity in carrageenan-induced Swiss mouse assessed as inhibition of paw edema at 15 mg/kg, po pretreated for 1 hr followed by carrageenan challenge measured after 6 hrs by plethysmometric method; assay type: functional
Mus musculus [10] = experiment: Acute toxicity in Swiss mouse assessed as effect on hemoglobin levels at 2000 mg/kg, po (reference value: 14.5 +/- 0.6 g/dl); assay type: organism-based; settings: in vivo
[11] = target: T2, Prostaglandin G/H synthase 2 (Homo sapiens, UniProt P35354); experiment: Inhibition of recombinant N-terminal His6-tagged human COX-2 expressed in Baculovirus infected Sf21 cells using arachidonic acid as substrate preincubated for 5 mins followed by substrate addition measured after 1 hr; assay type: cell-based
T2 sequence (P35354 whole entry): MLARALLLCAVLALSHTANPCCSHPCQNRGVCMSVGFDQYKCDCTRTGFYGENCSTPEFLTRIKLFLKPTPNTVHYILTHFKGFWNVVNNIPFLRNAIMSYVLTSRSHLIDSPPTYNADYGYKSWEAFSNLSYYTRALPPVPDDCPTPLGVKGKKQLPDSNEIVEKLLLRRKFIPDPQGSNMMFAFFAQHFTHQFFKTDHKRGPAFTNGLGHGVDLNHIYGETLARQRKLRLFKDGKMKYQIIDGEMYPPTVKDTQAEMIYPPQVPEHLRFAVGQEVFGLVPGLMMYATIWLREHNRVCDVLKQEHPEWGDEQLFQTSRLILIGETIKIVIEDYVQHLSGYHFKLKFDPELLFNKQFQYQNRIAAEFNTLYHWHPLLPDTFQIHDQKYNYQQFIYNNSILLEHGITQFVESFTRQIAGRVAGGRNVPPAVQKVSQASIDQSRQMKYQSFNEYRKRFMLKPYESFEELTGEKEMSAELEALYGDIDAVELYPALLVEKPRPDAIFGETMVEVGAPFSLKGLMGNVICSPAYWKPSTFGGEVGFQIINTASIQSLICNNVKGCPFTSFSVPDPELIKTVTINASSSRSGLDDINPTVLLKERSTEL

Mus musculus [12] = experiment: Antiinflammatory activity in carrageenan-induced Swiss mouse assessed as inhibition of paw edema at 30 mg/kg, po pretreated for 1 hr followed by carrageenan challenge measured after 5 hrs by plethysmometric method; assay type: functional
[13] = Selectivity index, ratio of IC50 for ovine COX-1 to IC50 for recombinant N-terminal His6-tagged human COX-2
Procedure, shortened: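 COX-1 or COX-2 in 100 mM Tris-HCl pH 8.0 with hematin, compound (in DMSO, 1.5–100 μM) preincubated 5 min at room temperature; started with arachidonic acid plus TMPD, absorbance at 610 nm after 1 h; triplicate; IC50 calculated, selectivity index from COX-1 and COX-2 IC50s.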

[14] = Cytotoxicity against mouse J774 macrophages after 72 hrs by Alamar Blue assay; assay type: cell-based
Mus musculus [15] = experiment: Acute toxicity in Swiss mouse assessed as occurence of ptosis at 2000 mg/kg, po after 1 hr; assay type: organism-based; settings: in vivo
Procedure, shortened: (§2)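 Fixed-dose stepwise procedure following OECD acute oral toxicity guidelines; groups of 3 Swiss Mus musculus mice (20–35 g) dosed orally at 2000 mg kg⁻¹ and observed for clinical signs of pain, suffering and impending death. Test run in duplicate. Animals kept at 22 ± 3 °C, 12 h light/dark, free food and water.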

Mus musculus [16] = experiment: Acute toxicity in Swiss mouse assessed as effect on mean corpuscular volume at 2000 mg/kg, po (reference value: 57.3 +/- 3.01 […]); assay type: organism-based; settings: in vivo
Mus musculus [17] = experiment: Acute toxicity in Swiss mouse assessed as effect on mean corpuscular hemoglobin concentration level at 2000 mg/kg, po (reference value: 19.5 +/- 0.94%); assay type: organism-based; settings: in vivo
Mus musculus [18] = experiment: Acute toxicity in Swiss mouse assessed as occurence of irritability at 2000 mg/kg, po after 1 hr; assay type: organism-based; settings: in vivo; procedure, shortened: as §2
Mus musculus [19] = experiment: Antiinflammatory activity in carrageenan-induced Swiss mouse assessed as inhibition of paw edema at 60 mg/kg, po pretreated for 1 hr followed by carrageenan challenge measured after 1 hr by plethysmometric method; assay type: functional
Splenocyte [20] = experiment: Antiinflammatory activity in BALB/c mouse splenocytes assessed as increase of IL-4 level at 11 uM after 24 to 48 hrs by cytometric bead array method; assay type: functional, cell-based; procedure, shortened: as §1
Splenocyte [21] = experiment: Antiinflammatory activity in BALB/c mouse splenocytes assessed as inhibition of TNFalpha level at 11 uM after 24 to 48 hrs by cytometric bead array method; assay type: functional, cell-based; procedure, shortened: as §1
Mus musculus [22] = experiment: Antiinflammatory activity in carrageenan-induced Swiss mouse assessed as inhibition of paw edema at 30 mg/kg, po pretreated for 1 hr followed by carrageenan challenge measured after 1 hr by plethysmometric method; assay type: functional
Mus musculus [23] = experiment: Acute toxicity in Swiss mouse assessed as effect on mean corpuscular hemoglobin level at 2000 mg/kg, po (reference value: 11.16 +/- 0.53 pg); assay type: organism-based; settings: in vivo
Mus musculus [24] = experiment: Acute toxicity in Swiss mouse assessed as mortality at 2000 mg/kg, po; assay type: organism-based; settings: in vivo; procedure, shortened: as §2
Splenocyte [25] = experiment: Antiinflammatory activity in BALB/c mouse splenocytes assessed as inhibition of IL-2 level at 11 uM after 24 to 48 hrs by cytometric bead array method; assay type: functional, cell-based; procedure, shortened: as §1
Splenocyte [26] = experiment: Antiinflammatory activity in BALB/c mouse splenocytes assessed as increase of IL-10 level at 11 uM after 24 to 48 hrs by cytometric bead array method; assay type: functional, cell-based; procedure, shortened: as §1
Mus musculus [27] = experiment: Acute toxicity in Swiss mouse assessed as effect on leukocyte level at 2000 mg/kg, po (reference value: 10.8 +/- 6.25 10^3/mm3); assay type: organism-based; settings: in vivo
Mus musculus [28] = experiment: Antiinflammatory activity in carrageenan-induced Swiss mouse assessed as inhibition of paw edema at 10 mg/kg, po pretreated for 1 hr followed by carrageenan challenge measured after 2 hrs by plethysmometric method; assay type: functional
Mus musculus [29] = experiment: Antiinflammatory activity in carrageenan-induced Swiss mouse assessed as inhibition of paw edema at 10 mg/kg, po pretreated for 1 hr followed by carrageenan challenge measured after 6 hrs by plethysmometric method; assay type: functional
Mus musculus [30] = experiment: Antiinflammatory activity in carrageenan-induced Swiss mouse assessed as paw volume at 60 mg/kg, po pretreated for 1 hr followed by carrageenan challenge measured after 1 hr by plethysmometric method (reference value: 59.39 +/- 10.59 […]); assay type: functional
Mus musculus [31] = experiment: Antiinflammatory activity in carrageenan-induced Swiss mouse assessed as inhibition of paw edema at 30 mg/kg, po pretreated for 1 hr followed by carrageenan challenge measured after 6 hrs by plethysmometric method; assay type: functional

| SMILES | IC50 [1] [nM] | inhibition in vivo at 60 mg/kg (Mus musculus [2]) [%] | inhibition at 50 µM (Splenocyte [4]) [%] | Activity (Mus musculus [6]) [×10⁶ /mm3] | Activity (Mus musculus [8]) [%] | Activity (Mus musculus [10]) [g/dL] | IC50 [11] [nM] | Ratio IC50 [13] | CC50 at 72 h [14] [µM] | Activity (Mus musculus [15]) | Activity (Mus musculus [16]) [fL] | Activity (Mus musculus [17]) [%] | Activity (Mus musculus [18]) | Activity (Mus musculus [23]) [pg] | Activity (Mus musculus [24]) | Activity (Mus musculus [27]) [×10³ /mm3] | further results |
| --- | --- | --- | --- | --- | --- | --- | --- | --- | --- | --- | --- | --- | --- | --- | --- | --- | --- |
| N#CCC(=O)N/N=C/c1c[nH]c2ccccc12 | 1540 | 92.5 | 50.7 | 8.1 | 42.5 | 13.6 | 1020 | 1.51 | 150 | Non-Toxic | 51.5 | 33.8 | Non-Toxic | 17.05 | Non-Toxic | 3.6 | Activity (Splenocyte [3]): inactive; inhibition (Splenocyte [5]): Active; inhibition (Splenocyte [7]): Active; inhibition in vivo at 15 mg/kg (Mus musculus [9]): 67%; inhibition in vivo at 30 mg/kg (Mus musculus [12]): 100%; inhibition in vivo at 60 mg/kg (Mus musculus [19]): 74.3%; Activity (Splenocyte [20]): Active; inhibition (Splenocyte [21]): inactive; inhibition in vivo at 30 mg/kg (Mus musculus [22]): 88.9%; inhibition (Splenocyte [25]): Active; Activity (Splenocyte [26]): Active |
| COc1ccc2c(c1)c(CC(=O)O)c(C)n2C(=O)c1ccc(Cl)cc1 [INDOMETHACIN] |  |  |  |  |  |  |  |  |  |  |  |  |  |  |  |  | inhibition in vivo at 10 mg/kg (Mus musculus [28]): 72.4%; inhibition in vivo at 10 mg/kg (Mus musculus [29]): 84.1% |
| N#CCC(=O)N/N=C/c1c[nH]c2ccc(Br)cc12 | 180 | 66.3 | 62.7 | 8.4 | 57.6 | 14.1 | 250 | 0.72 | 144 | Non-Toxic | 53.6 | 32.9 | Non-Toxic | 16.8 | Non-Toxic | 5.9 | Activity (Mus musculus [30]): 48.33 mL; inhibition in vivo at 30 mg/kg (Mus musculus [31]): 61.8% |
| COc1ccc2[nH]cc(/C=N/NC(=O)CC#N)c2c1 |  |  | 43.7 |  |  |  |  |  | 101 |  |  |  |  |  |  |  |  |
| N#CCC(=O)N/N=C/c1c[nH]c2ccc(Cl)cc12 |  |  | 1.8 |  |  |  |  |  | 76.9 |  |  |  |  |  |  |  |  |
| N#CCC(=O)N/N=C/c1c[nH]c2c1ccc1ccccc12 |  |  | 1.2 |  |  |  |  |  | 78.5 |  |  |  |  |  |  |  |  |
